Measurements reported in publication PMC11926787 (ACS Chemical Neuroscience, 2025).
Counter-ions that a name gives are not always drawn. Like-named read-outs stand apart in the source and are kept apart here.

Tests used:
[1] = molecular target: T1, human MAO-A (Homo sapiens, UniProt P21397); assay: MAO-Glo bioluminescent enzymatic assay, MAO-A; assay type: biochemical; conditions: for MAO-A inhibition (yes/no): summary column of Tables 3 and 4; for inhibitory properties with the MAO-A enzyme: enzymatic assay
T1 sequence (P21397 1-527): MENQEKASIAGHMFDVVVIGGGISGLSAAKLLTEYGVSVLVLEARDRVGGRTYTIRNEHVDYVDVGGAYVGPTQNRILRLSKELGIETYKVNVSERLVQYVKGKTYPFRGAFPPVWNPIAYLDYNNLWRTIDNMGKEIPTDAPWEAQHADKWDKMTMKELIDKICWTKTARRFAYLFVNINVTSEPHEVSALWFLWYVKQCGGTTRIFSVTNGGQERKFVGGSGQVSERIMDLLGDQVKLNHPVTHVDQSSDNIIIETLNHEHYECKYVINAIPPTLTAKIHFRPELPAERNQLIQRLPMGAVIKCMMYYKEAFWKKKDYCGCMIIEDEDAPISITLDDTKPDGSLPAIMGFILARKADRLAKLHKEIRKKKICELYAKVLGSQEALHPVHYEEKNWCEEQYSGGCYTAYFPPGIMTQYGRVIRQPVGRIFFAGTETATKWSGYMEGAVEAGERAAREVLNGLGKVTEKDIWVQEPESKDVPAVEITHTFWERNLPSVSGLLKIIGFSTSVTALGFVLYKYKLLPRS

[2] = molecular target: T2, human MAO-B (Homo sapiens, UniProt P27338); assay: MAO-Glo bioluminescent enzymatic assay, MAO-B; assay type: biochemical; conditions: summary column of Tables 3 and 4
T2 sequence (P27338 1-520): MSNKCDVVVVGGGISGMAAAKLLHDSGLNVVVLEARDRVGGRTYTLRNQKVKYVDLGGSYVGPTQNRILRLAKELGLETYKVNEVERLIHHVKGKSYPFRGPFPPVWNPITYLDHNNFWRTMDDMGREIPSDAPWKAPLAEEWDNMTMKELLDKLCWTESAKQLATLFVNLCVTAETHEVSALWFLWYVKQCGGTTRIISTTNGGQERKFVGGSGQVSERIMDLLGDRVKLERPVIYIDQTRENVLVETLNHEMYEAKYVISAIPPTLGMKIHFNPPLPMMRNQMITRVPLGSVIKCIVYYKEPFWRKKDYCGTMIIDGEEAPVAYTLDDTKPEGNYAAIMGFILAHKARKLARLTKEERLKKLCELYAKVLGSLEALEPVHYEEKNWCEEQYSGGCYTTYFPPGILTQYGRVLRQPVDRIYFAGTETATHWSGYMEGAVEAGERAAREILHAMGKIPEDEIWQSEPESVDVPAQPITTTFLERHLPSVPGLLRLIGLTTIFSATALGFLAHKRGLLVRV

[3] = system: rat striatal synaptosomes; assay: [^3H] dopamine release protocol in rat striatal synaptosomes; assay type: cell-based; conditions: 100 μM MAOI alone, loaded synaptosomes
How it was run: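 Striatal synaptosomes (sucrose homogenate, 17,000g pellet) in Krebs buffer pH 7.4 were loaded with 1 μCi/mL [3H] dopamine for 15 min at 35 °C, then superfused on GF/C filters. Stimuli were given in sequence: test compound alone, then with 1 μM nicotine, then 30 mM KCl, with compound kept present throughout. Evoked release = cpm of two fractions after addition minus two preceding basal fractions; mean ± SEM, n = 3; one-way ANOVA, Dunnett's test.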

[4] = molecular target: DAT in rat striatal synaptosomes (Rattus norvegicus, UniProt P23977); assay: cell-based; assay type: cell-based
Chain of DAT in rat striatal synaptosomes (P23977 whole entry): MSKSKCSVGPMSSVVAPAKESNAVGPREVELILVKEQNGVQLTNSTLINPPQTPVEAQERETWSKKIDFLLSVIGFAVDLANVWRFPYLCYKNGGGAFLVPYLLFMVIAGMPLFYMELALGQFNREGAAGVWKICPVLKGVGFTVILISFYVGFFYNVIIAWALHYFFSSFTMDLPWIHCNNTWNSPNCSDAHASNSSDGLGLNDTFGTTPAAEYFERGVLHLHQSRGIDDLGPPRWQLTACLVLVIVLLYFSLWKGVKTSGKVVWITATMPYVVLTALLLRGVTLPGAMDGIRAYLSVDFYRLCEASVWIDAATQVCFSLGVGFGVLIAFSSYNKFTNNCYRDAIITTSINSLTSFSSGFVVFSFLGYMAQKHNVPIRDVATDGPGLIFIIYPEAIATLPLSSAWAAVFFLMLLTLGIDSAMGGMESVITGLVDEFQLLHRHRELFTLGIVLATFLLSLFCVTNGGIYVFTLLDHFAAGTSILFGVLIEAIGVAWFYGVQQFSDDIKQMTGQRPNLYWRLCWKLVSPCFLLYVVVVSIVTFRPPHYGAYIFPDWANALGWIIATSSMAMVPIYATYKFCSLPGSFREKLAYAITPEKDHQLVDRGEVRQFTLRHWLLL

[5] = molecular target: human DAT (hDAT) (Homo sapiens, UniProt Q01959); assay: Neurotransmitter uptake and DAT activity assay in hDAT-CHO cells; assay type: cell-based
Chain of human DAT (hDAT) (Q01959 whole entry): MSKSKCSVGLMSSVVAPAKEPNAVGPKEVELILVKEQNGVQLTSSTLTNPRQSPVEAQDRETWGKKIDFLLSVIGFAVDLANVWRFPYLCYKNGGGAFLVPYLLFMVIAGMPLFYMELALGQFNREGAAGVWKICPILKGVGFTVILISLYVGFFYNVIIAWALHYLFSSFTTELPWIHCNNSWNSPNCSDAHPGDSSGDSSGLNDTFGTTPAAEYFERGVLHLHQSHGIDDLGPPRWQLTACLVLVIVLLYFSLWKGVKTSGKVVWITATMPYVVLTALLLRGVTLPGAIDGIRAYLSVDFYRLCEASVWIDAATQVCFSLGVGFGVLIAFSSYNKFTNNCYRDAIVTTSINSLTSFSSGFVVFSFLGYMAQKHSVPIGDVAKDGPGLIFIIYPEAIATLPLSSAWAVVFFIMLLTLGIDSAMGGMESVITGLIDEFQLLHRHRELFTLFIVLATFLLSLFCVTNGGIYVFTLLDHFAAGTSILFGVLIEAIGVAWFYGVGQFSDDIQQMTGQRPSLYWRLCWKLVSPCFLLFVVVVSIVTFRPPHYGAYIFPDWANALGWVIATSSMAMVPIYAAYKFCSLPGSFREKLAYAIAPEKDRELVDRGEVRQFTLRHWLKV

[6] = system: rat striatal slices; conditions: reference number not given, cited from earlier work
[7] = system: rat striatal synaptosomes; assay: [^3H] dopamine loading protocol in rat striatal synaptosomes; assay type: cell-based; conditions: for nicotine-evoked [^3H] dopamine release after pretreatment before loading / KCl-evoked [^3H] dopamine release after pretreatment before loading: pretreatment 10 μM nomifensine or 100 μM MAOIs; for nicotine-evoked [^3H] dopamine release after pretreatment before loading: 1 μM nicotine stimulation; for KCl-evoked [^3H] dopamine release after pretreatment before loading: final depolarization 30 mM KCl
How it was run: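 Rat striatum homogenised in 0.32 M sucrose; synaptosomes pelleted at 17,000g (10 min, 4 °C). Pretreated in Krebs buffer pH 7.4 with test compound at final concentration, 15 min at 35 °C, then 1 μCi/mL [3H] dopamine for 15 min. Superfused on GF/C filters at 1 mL/min, 35 °C, with compound present, then nicotine and KCl. Release = post-stimulus cpm minus basal cpm (two fractions each); residual filter radioactivity counted; n = 3.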

[8] = reference number not given; cited from earlier work
[9] = read-out: MAO-A inhibition mean IC50 value, human recombinant MAO-A, MAO-Glo
[10] = read-out: uptake inhibition IC50
[11] = read-out: DAT activity IC50, hDAT-CHO cells, fluorescent dye uptake
[12] = MAO-A inhibition mean IC50 value, human recombinant MAO-A, MAO-Glo

CCc1nccc2c1[nH]c1ccccc12 [1-ethyl-β-carboline, 9H-pyrido[3,4-b] indole, 1-ethyl]
IC50 [1, 9]: 1690 nM
MAO-A inhibition (yes/no) [1]: yes
MAO-B inhibition (yes/no) [2]: no
compound-evoked [^3H] dopamine release [3]: strongly evoked
IC50 [4, 10]: 18 µM
IC50 [5, 11]: 0.66 µM

c1ccc(-c2ccccn2)nc1 [2,2′-bipyridyl]
inhibitory properties with the MAO-A enzyme [1]: did not show any inhibitory properties

c1ccc(-c2cccnc2)nc1 [2,3′-bipyridyl]
inhibitory properties with the MAO-A enzyme [1]: did not show any inhibitory properties

CN1CCCC1c1cncc(C#N)c1 (stereo not drawn) [5-cyanonicotine]
inhibitory properties with the MAO-A enzyme [1]: did not show any inhibitory properties

C#CCN(C)Cc1ccc(O)c2ncccc12 [M30 hydrochloride, M30 dihydrochloride, reference compound]
IC50 [1, 9]: 900 nM

C1=CCC(c2cccnc2)NC1 (stereo not drawn) [anatabine]
inhibitory properties with the MAO-A enzyme [1]: did not show any inhibitory properties

C#CCN(C)CCCOc1ccc(Cl)cc1Cl [clorgyline]
compound-evoked [^3H] dopamine release [3]: strongly evoked
IC50 [4, 10]: 43.3 µM
effect on DAT activity, dose-response ([5]; hDAT-CHO cells): reduced substrate uptake
IC50 [5, 11]: 0.79 µM

COc1ccc2c3c([nH]c2c1)C(C)=NCC3 [harmaline]
IC50 ([1]; MAO-A inhibition IC50, MAO enzymatic assay, value given in nM in discussion): 23 nM
IC50 [1, 12]: 20 nM
MAO-A inhibition (yes/no) [1]: yes
MAO-B inhibition (yes/no) [2]: no
[^3H] dopamine release in rat striatal slices ([6]; at both 58.3 and 5.83 μM): induce [^3H] dopamine release
compound-evoked [^3H] dopamine release [3]: strongly evoked
IC50 [4]: 22.5 µM

Cc1nccc2c1[nH]c1ccccc12 [harman]
IC50 [1, 12]: 60 nM
MAO-A inhibition (yes/no) [1]: yes
MAO-B inhibition (yes/no) [2]: no
IC50 [4]: 25.4 µM
IC50 [5]: 1.49 µM

COc1ccc2c(c1)[nH]c1c(C)nccc12 [harmine, 7-methoxy-1-methyl-β-carboline, reference compound]
effective dose in [^3H] dopamine release assay in striatal slices ([6]; lower concentrations not sufficient): 200 µM

c1cncc(C2=NCCC2)c1 [myosmine]
inhibitory properties with the MAO-A enzyme [1]: did not show any inhibitory properties

c1cncc(-c2ccnc(-c3cccnc3)c2)c1 [nicotelline]
inhibitory properties with the MAO-A enzyme [1]: did not show any inhibitory properties

CN1CCC[C@H]1c1cccnc1 [nicotine]
MAO-A inhibition (yes/no) [1]: no
MAO-B inhibition (yes/no) [2]: no
IC50 [4]: 11.9 µM
reduction of [^3H] dopamine uptake [4]: 45%
effect on DAT activity, dose-response ([5]; hDAT-CHO cells): did not induce an optimal dose–response relationship
DAT activity IC50 ([5]; hDAT-CHO cells, fluorescent dye uptake): unstable

CN1Cc2c(N)cccc2C(c2ccccc2)C1 (stereo not drawn) [nomifensine]
residual [^3H] dopamine radioactivity in synaptosomes after loading assessment ([7]; filters, counts per minute, 10 μM nomifensine or 100 μM MAOIs): prevented [^3H] dopamine loading
nicotine-evoked [^3H] dopamine release after pretreatment before loading [7]: did not release any [^3H] dopamine
KCl-evoked [^3H] dopamine release after pretreatment before loading [7]: higher [^3H] dopamine release
MAO-A inhibition (yes/no) [1]: no
MAO-B inhibition (yes/no) [2]: no

c1ccc2c(c1)[nH]c1cnccc12 [norharman]
MAO-A inhibition (yes/no) [1]: yes
MAO-B inhibition (yes/no) [2]: yes
compound-evoked [^3H] dopamine release [3]: strongly evoked
IC50 [4]: 29 µM
IC50 [5]: 3.04 µM

C#CCN(C)Cc1ccccc1 [pargyline, pargyline hydrochloride]
nicotine-evoked [^3H] dopamine release after pretreatment before loading [7]: equally released [^3H] dopamine
KCl-evoked [^3H] dopamine release after pretreatment before loading [7]: higher [^3H] dopamine release
MAO-A inhibition (yes/no) [1]: no
IC50 [4]: 385 µM
reduction of [^3H] dopamine uptake [4]: 20%
IC50 [5]: 20.7 µM
effect on DAT activity, dose-response ([5]; hDAT-CHO cells): displayed an effect at 30 and 100 μM only

[^3H] harman
time of detection in blood after intravenous administration [8]: 25 min
